Eleven compounds from ChEMBL document CHEMBL4706714 (Bioorg Med Chem, 2021) can be followed below.

Calls of active or inactive are those of the source. The calls are words filed in the database; no cut-off is given here.

Experiment [1] in a line: Cytotoxicity against Chinese Hamster MTXRII-OuaR2-4 R2 cells assessed as reduction in cell proliferation after 96 hrs by CellTiter-blue assay. It counts as cell-based. Conditions: Cricetulus griseus, R2, 96 h. A general note: Alamar Blue is a resazurin reagent that responds to reducing activity.
Experiment [2] relates to KB. Briefly: Antiproliferative activity against human KB cells assessed as reduction in cell viability after 96 hrs by CellTiter-blue assay. It counts as functional, cell-based.
In experiment [3] the test system is KB. Briefly: Antiproliferative activity against human KB cells assessed as reduction in cell viability after 96 hrs in presence of folic acid by CellTiter-blue assay. It counts as functional, cell-based. An outline of the steps:
(§1)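 Cells grown in folate-free RPMI with 10% dialyzed FBS, 2 nM leucovorin, 2 mM L-glutamine; 2500–5000 cells/well, inhibitors 0–1000 nM, with 200 nM folic acid added in parallel wells to block FR uptake.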

Experiment [4] deals with IGROV-1. Nature of the experiment: Antiproliferative activity against human IGROV1 cells assessed as reduction in cell viability after 96 hrs by CellTiter-blue assay. It counts as functional, cell-based. Conditions: IGROV-1, 96 h.
In experiment [5] the test system is IGROV-1. Nature of the experiment: Antiproliferative activity against human IGROV1 cells assessed as reduction in cell viability after 96 hrs in presence of folic acid by CellTiter-blue assay. Conditions: IGROV-1, 96 h. It counts as functional, cell-based. The gist of the method: as §1
For experiment [6], the target named is T1, Bifunctional purine biosynthesis protein ATIC (Homo sapiens, UniProt P31939). Nature of the experiment: Inhibition of human full length N-terminal His-tagged ATIC expressed in Chinese Hamster MTXRII-OuaR2-4 R2 cells assessed as reduction in THF formation using 10-CHOTHF as substrate by spectrophotometric method.
Target sequence in this assay (P31939 whole entry): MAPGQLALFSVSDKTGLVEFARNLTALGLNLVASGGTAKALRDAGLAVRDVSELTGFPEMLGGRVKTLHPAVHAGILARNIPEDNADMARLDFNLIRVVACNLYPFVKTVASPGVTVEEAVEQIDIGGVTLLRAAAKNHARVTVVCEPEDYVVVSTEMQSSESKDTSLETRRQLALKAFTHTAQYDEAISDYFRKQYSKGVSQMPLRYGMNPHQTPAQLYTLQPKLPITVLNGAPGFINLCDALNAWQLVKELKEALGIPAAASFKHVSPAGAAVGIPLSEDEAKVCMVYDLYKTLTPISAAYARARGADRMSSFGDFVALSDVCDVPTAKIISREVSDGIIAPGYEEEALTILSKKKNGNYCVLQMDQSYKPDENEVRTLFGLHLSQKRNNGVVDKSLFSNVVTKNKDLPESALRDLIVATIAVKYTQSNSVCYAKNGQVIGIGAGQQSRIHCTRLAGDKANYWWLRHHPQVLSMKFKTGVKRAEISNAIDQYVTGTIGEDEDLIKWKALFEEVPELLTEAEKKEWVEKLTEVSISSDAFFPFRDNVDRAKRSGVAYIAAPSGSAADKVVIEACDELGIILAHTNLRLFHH
The subject of experiment [7] is KB. Briefly: Antiproliferative activity against human KB cells assessed as reduction in cell viability after 96 hrs in presence of thymidine by CellTiter-blue assay. It counts as functional, cell-based. An outline of the steps:
(§2)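 KB cells, 4000 cells/well, in folate-free RPMI 1640 with 10% dialyzed FBS and 2 nM leucovorin. A range of drug concentrations was co-incubated with adenosine (60 μM) or thymidine (10 μM) for 96 h at 37 °C. Proliferation was read by CellTiter-blue fluorescence. Data are representative of at least triplicate experiments.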

The test system of experiment [8] is KB. Nature of the experiment: Antiproliferative activity against human KB cells assessed as reduction in cell viability after 96 hrs in presence of adenosine by CellTiter-blue assay. It counts as functional, cell-based. An outline of the steps: as §2
For experiment [9], the target named is Folate receptor alpha (Homo sapiens) (UniProt P15328). Nature of the experiment: Displacement of [3H]-folic acid from human FRalpha expressed in Chinese Hamster MTXRII-OuaR2-4 R2 cells after 15 mins by liquid scintillation counting method. It counts as cell-based. The gist of the method: (§3)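 RT16 (FRα) or D4 (FRβ) CHO transfectants, 1 × 10^6 cells, adhered 24 h; washed at 4 °C with DPBS, pH 3.5 acetate buffer to strip bound folate, then HBS pH 7.4. Incubated 15 min at 0 °C with 50 nM [3H]folic acid plus competitor 0–1 μM; bound label per mg protein (Folin-phenol).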

The target of experiment [10] is Folate receptor beta (Homo sapiens) (UniProt P14207). Briefly: Displacement of [3H]-folic acid from human FRbeta expressed in Chinese Hamster MTXRII-OuaR2-4 R2 cells after 15 mins by liquid scintillation counting method. It counts as cell-based. An outline of the steps:
as §3

The nature of experiment [11]: Inhibition of human full length N-terminal His-tagged GARFTase expressed in Chinese Hamster MTXRII-OuaR2-4 R2 cells assessed as reduction in THF formation using 10-CHOTHF as substrate by spectrophotometric method.
Experiment [12] relates to IGROV-1. Briefly: Inhibition of GARFTase in human IGROV1 assessed as increase in GAR level at 1 uM after 48 hrs by LC-MS/MS analysis. An outline of the steps: (§4)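 NCI-IGROV1 ovarian cells in folate-free RPMI, 10% FBS, 2 mM L-glutamine, five replicate dishes, adhered 24 h; medium replaced and 1 μM inhibitor or DMSO vehicle added for 48 h. Extracted metabolites measured by reverse-phase LC-MS, negative ion mode, identified by exact mass and retention time against standards; normalized to cell protein; expressed relative to vehicle control.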

The subject of experiment [13] is IGROV-1. Nature of the experiment: Inhibition of GARFTase in human IGROV1 assessed as decrease in fGAR level at 1 uM after 48 hrs by LC-MS/MS analysis relative to control. The gist of the method: as §4
Experiment [14] addresses T1, Bifunctional purine biosynthesis protein ATIC. Briefly: Inhibition of AICARFTase in human IGROV1 assessed as decrease in ZMP level at 1 uM after 48 hrs by LC-MS/MS analysis relative to control. Conditions: IGROV-1. An outline of the steps:
as §4
Target sequence in this assay (P31939 whole entry, looked up): as the sequence (P31939 whole entry) above

Experiment [15] can be described thus: Inhibition of de nova purine biosynthesis in human IGROV1 assessed as decrease in IMP level at 1 uM after 48 hrs by LC-MS/MS analysis relative to control. It counts as functional. Conditions: IGROV-1. An outline of the steps:
as §4

Experiment [16] is described as follows: Inhibition of de nova purine biosynthesis in human IGROV1 assessed as decrease in ATP level at 1 uM after 48 hrs by LC-MS/MS analysis relative to control. It counts as functional. Conditions: IGROV-1. An outline of the steps: as §4
Experiment [17] in a line: Inhibition of de nova purine biosynthesis in human IGROV1 assessed as decrease in ADP level at 1 uM after 48 hrs by LC-MS/MS analysis relative to control. Conditions: IGROV-1. It counts as functional. An outline of the steps:
as §4

Experiment [18] relates to IGROV-1. Briefly: Inhibition of de nova purine biosynthesis in human IGROV1 assessed as decrease in AMP level at 1 uM after 48 hrs by LC-MS/MS analysis. It counts as functional. The gist of the method: as §4

Sequence of Folate receptor alpha (Homo sapiens) (P15328 25-234 limits assumed): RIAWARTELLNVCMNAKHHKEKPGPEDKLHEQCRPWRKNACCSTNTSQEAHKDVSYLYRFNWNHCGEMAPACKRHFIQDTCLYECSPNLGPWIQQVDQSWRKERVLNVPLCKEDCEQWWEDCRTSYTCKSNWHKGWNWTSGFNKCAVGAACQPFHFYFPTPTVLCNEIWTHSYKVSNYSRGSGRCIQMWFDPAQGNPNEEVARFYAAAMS
Sequence of Folate receptor beta (Homo sapiens) (P14207 17-230 limits assumed): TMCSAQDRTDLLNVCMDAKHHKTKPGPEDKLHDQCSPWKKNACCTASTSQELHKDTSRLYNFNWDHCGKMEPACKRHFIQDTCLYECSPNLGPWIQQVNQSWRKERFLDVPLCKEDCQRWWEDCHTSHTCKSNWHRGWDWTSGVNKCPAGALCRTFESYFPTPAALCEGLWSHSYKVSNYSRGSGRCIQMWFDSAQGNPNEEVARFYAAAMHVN

A word on the IC50: it is the concentration that gives 50% inhibition. One may read the Ki as the equilibrium dissociation constant of an inhibitor or competing ligand from its target. Consider `Nc1nc2sc(CCCc3csc(C(=O)N[C@@H](CCC(=O)O)C(=O)O)c3)cc2c(=O)[nH]1`, for which the IC50 is above 1 µM in [1]; 0.00148 µM in the experiment on KB [2]; above 1 µM with KB [3]; 0.0867 µM in the experiment on IGROV-1 [4]; above 1 µM in the experiment with IGROV-1 [5]. Besides, in experiment [6], the Ki turned out to be 19.8 µM. For the same compound, the outcome with KB [7] was Active. Besides, the result in the experiment on KB [8] was inactive.
With `Nc1nc2sc(CCCCc3ccc(C(=O)N[C@@H](CCC(=O)O)C(=O)O)o3)cc2c(=O)[nH]1`, the IC50 in experiment [1] is above 1 µM; with KB [2] it was 0.0079 µM; with KB [3] it was above 1 µM; in the experiment on IGROV-1 [4], above 1 µM; with IGROV-1 [5], above 1 µM. For the same compound, the Activity was 89% in [9] and 60% in experiment [10]. Besides, the values for the Ki in experiment [11] and in [6] were 10.7 µM and 24.7 µM, respectively. The result in the experiment on KB [7] was Active. The result in the experiment with KB [8] was inactive.
As to `Nc1nc2sc(CCCCc3csc(C(=O)N[C@@H](CCC(=O)O)C(=O)O)c3)cc2c(=O)[nH]1`, the IC50 in experiment [1] was above 1 µM; in the experiment on KB [2], 0.00685 µM; in the experiment with KB [3], above 1 µM; in the experiment with IGROV-1 [4], 0.108 µM; with IGROV-1 [5], above 1 µM. Moreover, the Ki in [11] is above 150 µM; in [6], 8.03 µM. The result with KB [7] was Active. In addition, in the experiment on KB [8], the result was inactive.
On to `Nc1nc2[nH]cc(CCCCc3ccc(C(=O)N[C@@H](CCC(=O)O)C(=O)O)cc3)c2c(=O)[nH]1`, for which the result with KB [7] was Active. Further, the outcome with KB [8] was inactive.
As for `Nc1nc2sc(CCCc3cc(C(=O)N[C@@H](CCC(=O)O)C(=O)O)cs3)cc2c(=O)[nH]1`, the IC50 in experiment [1] was above 1 µM; in the experiment on KB [2], 0.00182 µM; in the experiment with KB [3] it was above 1 µM; with IGROV-1 [4], 0.026 µM; with IGROV-1 [5], above 1 µM. In addition, the Ki in experiment [11] turned out to be 0.91 µM; in experiment [6], 8.37 µM. The outcome in the experiment with KB [7] was Active. In addition, the outcome in the experiment on KB [8] was inactive.
Consider `Nc1nc2[nH]cc(CCc3ccc(C(=O)N[C@@H](CCC(=O)O)C(=O)O)cc3)c2c(=O)[nH]1` [PEMETREXED], for which the inhibition constant (Ki) in experiment [11] is above 150 µM.
Regarding `Nc1nc2sc(CCCCc3ccc(C(=O)N[C@@H](CCC(=O)O)C(=O)O)cc3)cc2c(=O)[nH]1`, the IC50 (in experiment [1]; in the experiment with KB [3]; in the experiment with IGROV-1 [5]) was above 1 µM each time. Moreover, the Ki in [6] turned out to be 9.48 µM. Also, the outcome with KB [7] was Active. Further, in the experiment on KB [8], the outcome was inactive.
Turning to `Nc1nc2sc(CCCCc3cc(C(=O)N[C@@H](CCC(=O)O)C(=O)O)cs3)cc2c(=O)[nH]1`, the IC50 was above 1 µM in [1]; 0.00474 µM in the experiment on KB [2]; above 1 µM in the experiment on KB [3]; above 1 µM in the experiment on IGROV-1 [4]; above 1 µM in the experiment with IGROV-1 [5]. Moreover, the results for the Ki in experiment [11] and in experiment [6] were 0.15 µM and 1.07 µM, respectively. Also, in the experiment on KB [7], the outcome was Active. For the same compound, in the experiment on KB [8], the result was inactive.
As a reminder, the inhibition is the change of the read-out against control, counted positive when it falls. For the compound `Nc1nc2sc(CCCc3ccc(C(=O)N[C@@H](CCC(=O)O)C(=O)O)s3)cc2c(=O)[nH]1`, the concentration for half-maximal inhibition (IC50) in [1] is above 1 µM; in the experiment on KB [2], 0.00142 µM; in the experiment on KB [3], above 1 µM; with IGROV-1 [4], 0.0541 µM; in the experiment with IGROV-1 [5], above 1 µM. Moreover, the Activity in experiment [9] is 89%; in [10] it was 60%. For the same compound, the figures for the Ki in experiment [11] and in [6] were 8.19 µM and 14.5 µM, respectively. For the same compound, in the experiment with KB [7], the outcome was Active. Moreover, the outcome in the experiment on KB [8] was inactive. The fold change (FC) in the experiment with IGROV-1 [12] amounted to 150. Further, in the experiment on IGROV-1 [13], the inhibition was found to be 75%. Further, the inhibition entry (in experiment [14]; in the experiment with IGROV-1 [18]) was “Active” throughout. Further, the results for the inhibition at 1 µM in experiment [15], in experiment [16] and in [17] were 60%, 75% and 60%, respectively.
As to `Nc1nc2[nH]c(CCCc3ccc(C(=O)N[C@@H](CCC(=O)O)C(=O)O)s3)cc2c(=O)[nH]1`, in the experiment on IGROV-1 [12], the fold change (FC) was determined as 150. For the same compound, the results for the inhibition (with IGROV-1 [13]; in experiment [14]) were 99% and 50%, respectively. Further, the inhibition at 1 µM was 60% in experiment [15], 75% in [16] and 60% in experiment [17]. In addition, the inhibition entry with IGROV-1 [18] was “Active”.
Turning to `Nc1nc2sc(CCCCc3ccc(C(=O)N[C@@H](CCC(=O)O)C(=O)O)s3)cc2c(=O)[nH]1`, the IC50 in [1] is above 1 µM; with KB [2], 0.0021 µM; in the experiment with KB [3], above 1 µM; with IGROV-1 [4] it was 0.0101 µM; in the experiment with IGROV-1 [5], above 1 µM. In addition, the Activity in experiment [9] was 89%; in experiment [10], 60%. Also, the Ki in experiment [11] worked out at 1.36 µM; in experiment [6], 5.15 µM. The outcome in the experiment on KB [7] was Active. Further, the outcome in the experiment on KB [8] was inactive. Besides, the fold change (FC) in the experiment with IGROV-1 [12] worked out at 150. For the same compound, the inhibition in the experiment with IGROV-1 [13] turned out to be 50%. The inhibition result (in [14]; with IGROV-1 [18]) was “Active” throughout. The figures for the inhibition at 1 µM in [15], in experiment [16] and in [17] were 60%, 75% and 60%, respectively.
